Key:
Serine protease 1 = Serine protease 1 (Homo sapiens, UniProt P07477); experiment: Binding affinity towards trypsin
[1] = Percentage reduction in erythrocytes following elastase challenge/treatment.; type: functional; design: concentration or dose not given beside the values
Method in brief: (§1)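 Male Syrian hamsters (90–110 g), anaesthetised with brevital sodium (30 mg/kg ip), received intratracheal HNE (400 μg in 0.01 M PBS). Test agent was given intratracheally, either admixed with the enzyme or predosed (shortest interval 6 h). Dose interval is the longest with significant lesion inhibition. At 24 h, wet lung weight/body weight and lavage red/white cells (Coulter) were measured. Results are % reduction scaled between the HNE and saline controls (p = 0.05).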

Cathepsin G = target: T1, Cathepsin G (Homo sapiens, UniProt P08311); experiment: Binding affinity towards cathepsin G
T1 sequence (P08311 whole entry): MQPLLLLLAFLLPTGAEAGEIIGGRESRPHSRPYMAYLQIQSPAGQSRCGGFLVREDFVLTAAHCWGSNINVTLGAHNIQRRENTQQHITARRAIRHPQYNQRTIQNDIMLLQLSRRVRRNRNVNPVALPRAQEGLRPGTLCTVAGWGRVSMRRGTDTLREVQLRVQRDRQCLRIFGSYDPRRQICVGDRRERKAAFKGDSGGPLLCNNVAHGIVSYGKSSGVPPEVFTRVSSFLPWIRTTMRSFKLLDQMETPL

[2] = target: T2, Neutrophil elastase (Homo sapiens) (UniProt P08246); details: Lung
T2 sequence (whole entry): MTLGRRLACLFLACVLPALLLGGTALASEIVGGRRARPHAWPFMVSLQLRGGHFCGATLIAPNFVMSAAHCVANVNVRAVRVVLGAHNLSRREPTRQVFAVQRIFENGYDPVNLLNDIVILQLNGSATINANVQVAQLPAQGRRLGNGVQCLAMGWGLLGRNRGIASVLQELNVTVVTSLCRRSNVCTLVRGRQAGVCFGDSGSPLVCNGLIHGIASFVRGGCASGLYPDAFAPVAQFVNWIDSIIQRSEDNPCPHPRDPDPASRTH

[3] = target: T3, Angiotensin-converting enzyme (Rattus norvegicus, UniProt P47820); experiment: Biological activity was measured against Angiotensin I converting enzyme
T3 sequence (P47820 whole entry): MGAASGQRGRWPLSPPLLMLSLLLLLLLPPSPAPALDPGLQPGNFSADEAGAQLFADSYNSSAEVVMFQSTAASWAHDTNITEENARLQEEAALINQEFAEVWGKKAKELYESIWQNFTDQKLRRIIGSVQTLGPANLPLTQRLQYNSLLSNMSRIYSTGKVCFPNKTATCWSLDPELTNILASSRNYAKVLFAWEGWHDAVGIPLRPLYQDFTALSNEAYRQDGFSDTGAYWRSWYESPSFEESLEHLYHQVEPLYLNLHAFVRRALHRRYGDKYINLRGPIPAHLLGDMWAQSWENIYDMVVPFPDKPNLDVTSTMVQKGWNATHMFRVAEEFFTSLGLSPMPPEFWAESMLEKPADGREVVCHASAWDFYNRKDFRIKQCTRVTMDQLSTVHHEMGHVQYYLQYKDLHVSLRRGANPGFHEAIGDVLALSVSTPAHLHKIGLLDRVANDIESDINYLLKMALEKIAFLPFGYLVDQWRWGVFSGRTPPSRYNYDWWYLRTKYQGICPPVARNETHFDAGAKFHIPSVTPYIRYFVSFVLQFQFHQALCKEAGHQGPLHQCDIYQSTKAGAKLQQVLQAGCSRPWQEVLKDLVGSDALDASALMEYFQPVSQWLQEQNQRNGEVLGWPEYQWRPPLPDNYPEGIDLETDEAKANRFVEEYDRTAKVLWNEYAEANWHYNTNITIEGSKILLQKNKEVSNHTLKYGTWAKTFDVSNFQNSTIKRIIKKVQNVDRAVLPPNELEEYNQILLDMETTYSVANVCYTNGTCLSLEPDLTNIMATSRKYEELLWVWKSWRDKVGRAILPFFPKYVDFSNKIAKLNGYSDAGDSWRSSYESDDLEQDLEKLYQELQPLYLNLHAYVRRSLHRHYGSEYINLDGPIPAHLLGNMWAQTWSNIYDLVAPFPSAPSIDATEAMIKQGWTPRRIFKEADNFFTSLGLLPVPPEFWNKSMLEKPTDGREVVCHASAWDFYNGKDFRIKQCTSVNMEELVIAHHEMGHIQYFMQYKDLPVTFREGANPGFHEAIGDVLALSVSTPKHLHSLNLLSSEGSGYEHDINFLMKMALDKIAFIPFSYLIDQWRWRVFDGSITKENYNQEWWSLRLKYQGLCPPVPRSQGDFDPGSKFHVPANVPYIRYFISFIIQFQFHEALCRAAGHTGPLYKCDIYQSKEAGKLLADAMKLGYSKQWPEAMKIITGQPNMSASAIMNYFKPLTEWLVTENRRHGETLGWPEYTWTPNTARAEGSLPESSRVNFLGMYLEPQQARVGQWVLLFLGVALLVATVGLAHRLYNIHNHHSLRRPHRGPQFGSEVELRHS

Prothrombin = Prothrombin (Homo sapiens, UniProt P00734); experiment: Binding affinity towards thrombin
Chymotrypsinogen A = Chymotrypsinogen A (Bos taurus, UniProt P00766); experiment: Binding affinity towards chymotrypsin
[4] = Percent reduction in leukocytes following elastase challenge/treatment.; type: functional; design: concentration or dose not given beside the values; method in brief: as §1
Neutrophil elastase = target: T4, Neutrophil elastase (Homo sapiens, UniProt P08246); experiment: Inhibition of human neutrophil elastase-catalyzed hydrolysis of the synthetic substrate MeO-Suc-Ala-Ala-Pro-Val-pNa
T4 sequence (P08246 whole entry): T2 sequence (whole entry)

Papain = target: T5, Papain (Carica papaya, UniProt P00784); experiment: Binding affinity towards papain
T5 sequence (P00784 whole entry): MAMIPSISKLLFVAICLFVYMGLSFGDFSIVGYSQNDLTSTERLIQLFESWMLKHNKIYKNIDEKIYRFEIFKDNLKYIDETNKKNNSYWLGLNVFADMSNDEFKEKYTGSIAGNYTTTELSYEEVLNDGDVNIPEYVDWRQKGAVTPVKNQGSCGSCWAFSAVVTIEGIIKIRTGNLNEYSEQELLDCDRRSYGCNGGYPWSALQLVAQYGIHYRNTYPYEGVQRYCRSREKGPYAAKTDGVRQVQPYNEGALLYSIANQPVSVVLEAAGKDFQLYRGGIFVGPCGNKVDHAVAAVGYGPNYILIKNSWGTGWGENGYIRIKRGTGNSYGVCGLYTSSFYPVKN

Serine protease 1, sequence (P07477 whole entry): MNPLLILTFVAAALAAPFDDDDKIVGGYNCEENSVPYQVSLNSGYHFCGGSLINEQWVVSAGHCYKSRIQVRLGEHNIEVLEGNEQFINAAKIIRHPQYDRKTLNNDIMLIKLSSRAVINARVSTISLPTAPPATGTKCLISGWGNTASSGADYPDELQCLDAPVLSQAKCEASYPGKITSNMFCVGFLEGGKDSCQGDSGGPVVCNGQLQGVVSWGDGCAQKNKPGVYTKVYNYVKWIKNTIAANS

Ki (Serine protease 1): > 50 µM | Ki (Cathepsin G): > 2000 µM | Lw/Bw [2]: 54 | Ki [3]: > 200 µM | Ki (Prothrombin): > 50 µM | Ki (Chymotrypsinogen A): 92 µM | Ki (Neutrophil elastase): 0.0002 µM | Ki (Papain): > 200 µM
Compound: CC(C)[C@H](NC(=O)[C@@H]1CCCN1C(=O)[C@@H](NC(=O)c1ccc(C(=O)NS(=O)(=O)c2ccc(Cl)cc2)cc1)C(C)C)C(=O)c1nc2cc(C(N)=O)ccc2o1
Reduction [1]: 64% | Reduction [4]: 53%

Reference: ChEMBL document CHEMBL1128453, “Peptidyl alpha-ketoheterocyclic inhibitors of human neutrophil elastase. 3. In vitro and in vivo potency of a series of peptidyl alpha-ketobenzoxazoles” (J Med Chem, 1995)
